Data: ChEMBL document CHEMBL3792381, “Amine-free melanin-concentrating hormone receptor 1 antagonists: Novel 1-(1H-benzimidazol-6-yl)pyridin-2(1H)-one derivatives and design to avoid CYP3A4 time-dependent inhibition” (Bioorg Med Chem, 2016)
Converted amounts (≈) assume the structure as drawn. The source made the active and inactive calls. The rule behind the calls is not given here.

Experiments:
[1] = Tmax in Sprague-Dawley rat plasma at 1 mg/kg, po administered through cassette dosing by LC/MS/MS analysis; format: ADME, organism-based
Outline: (§1)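 Male SD rats (eight weeks old), fed, cassette-dosed iv at 0.1 mg/kg or orally at 1 mg/kg as a suspension in 0.5% methylcellulose; n = 3. Plasma obtained by centrifugation of blood, deproteinized with acetonitrile, and measured by LC/MS/MS. AUC covers 0–8 h. Bioavailability, total clearance and Vss are derived from the iv and po data.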

[2] = Fraction unbound in po dosed DIO-F344/Jcl rat plasma; format: ADME, organism-based
Rattus norvegicus [3] = assay: Antiobesity activity in DIO-F344/Jcl rat assessed as reduction in body weight at 10 mg/kg, po dosed for 2 weeks and measured every 2 or 3 days relative to vehicle control; format: functional; set-up: scale not given: the % may be the effect or the level left
Outline: (§2)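 DIO-F344 rats, 41 weeks old, habituated and grouped as for the 2-day study. Dosed orally once daily for 2 weeks in 0.5% methylcellulose at 2 mL/kg, 1–3 h before dark onset, after weighing; n = 5 or 6. Food intake measured every 2 or 3 days; body weight change expressed as percent of initial weight; sibutramine was the positive control.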

[4] = Solubility of compound at pH 6.8; format: physicochemical; conditions: buffer
Mus musculus [5] = assay: Antiobesity activity in MCHR1-deficient mouse assessed as reduction in body weight at 10 and 30 mg/kg, po dosed for 3 days; format: functional, organism-based
Outline: (§3)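 Male MCHR1-deficient and wild-type littermate mice, 27 weeks old, on high-fat diet from 7 weeks of age, housed individually and acclimated to tap-water dosing. Grouped by food intake from day −4 to day −1 and by day −1 body weight. Dosed orally once daily for 3 days in 0.5% methylcellulose at 10 mL/kg; n = 6. Body weight change and cumulative food intake measured over the 3 days.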

Rattus norvegicus [6] = assay: Anorectic effect in DIO-F344/Jcl rat assessed as inhibition of food intake at 3 mg/kg, po administered 2 hrs before onset of dark period for 2 days; format: functional; set-up: scale not given: the % may be the effect or the level left
Outline: (§4)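 Male DIO-F344/Jcl rats, 45 weeks old, on high-fat diet from 5 weeks of age, singly housed on powdered high-fat diet and habituated to oral dosing with tap water. Grouped by day-0 food intake and body weight. Dosed orally once daily, suspended in 0.5% methylcellulose at 2 mL/kg, 2 h before dark onset, for 2 days; n = 6. Cumulative 2-day food intake is expressed relative to the vehicle group.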

Rattus norvegicus [7] = assay: Trough plasma concentration in DIO-F344/Jcl rat at 10 mg/kg, po; format: ADME, organism-based; conditions: in vivo, read-out: Cmin
Outline: (§5)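 Trough plasma concentration taken in the 2-week repeated oral dosing study in DIO-F344 rats. Unbound concentration obtained from total concentration and the unbound fraction in DIO rat plasma.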

[8] = Total clearance in Sprague-Dawley rat plasma at 0.1 mg/kg, iv administered through cassette dosing by LC/MS/MS analysis; format: ADME, organism-based; outline: as §1
[9] = target: Melanin-concentrating hormone receptor 1 (Rattus norvegicus, UniProt P97639); assay: Displacement of [125I]-MCH(4-19) from rat MCHR1 expressed in CHO cell membranes after 1 hr by liquid scintillation counting
Outline: (§6)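 Membranes from CHO cells stably expressing human or rat MCHR1, prepared by homogenization and 100,000×g centrifugation, in 20 mM Tris-HCl pH 7.5 with 5 mM EDTA and protease inhibitors. Incubated with test compound and [125I]-MCH(4–19) for 1 h at room temperature. Filtered on PEI-treated GF/C filters and counted by scintillation. Nonspecific binding defined with cold MCH(1–19). IC50 from duplicate experiment.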

[10] = Volume of distribution in steady state in Sprague-Dawley rat plasma at 0.1 mg/kg, iv administered through cassette dosing by LC/MS/MS analysis; format: ADME, organism-based; conditions: read-out: Vdss; outline: as §1
Brain = assay: Drug uptake in po dosed DIO-F344/Jcl rat brain; format: ADME, organism-based; conditions: in vivo
Plasma = assay: Free plasma concentration in DIO-F344/Jcl rat at 10 mg/kg, po; format: ADME, organism-based; conditions: in vivo; outline: as §5
Mus musculus [11] = assay: Antiobesity activity in wild-type litter mate mouse assessed as reduction in body weight at 10 and 30 mg/kg, po dosed for 3 days; format: functional, organism-based; outline: as §3
Rattus norvegicus [12] = assay: Anorectic effect in orally dosed DIO-F344/Jcl rat assessed as inhibition of food intake administered 2 hrs before onset of dark period for 2 days; format: functional, organism-based; outline: as §4
[13] = AUC( 0 to 8 hrs) Sprague-Dawley rat plasma at 1 mg/kg, po administered through cassette dosing by LC/MS/MS analysis; format: ADME, organism-based; set-up: dose 1 mg/kg, time < 8 hr, route oral; outline: as §1
[14] = Cmax in Sprague-Dawley rat at 1 mg/kg, po administered through cassette dosing by LC/MS/MS analysis; format: ADME, organism-based; set-up: dose 1 mg/kg, route oral; conditions: in vivo; outline: as §1
Mus musculus [15] = assay: Anorectic effect in MCHR1-deficient mouse assessed as reduction in food intake at 10 and 30 mg/kg, po dosed for 3 days; format: functional, organism-based; outline: as §3
Rattus norvegicus [16] = assay: Anorectic effect in DIO-F344/Jcl rat assessed as cumulative food intake at 10 mg/kg, po dosed for 2 weeks and measured every 2 or 3 days relative to vehicle control; format: functional; outline: as §2
Rattus norvegicus [17] = assay: Antiobesity activity in DIO-F344/Jcl rat assessed as reduction in body weight at 3 mg/kg, po dosed for 2 weeks and measured every 2 or 3 days relative to vehicle control; format: functional; set-up: scale not given: the % may be the effect or the level left; outline: as §2
Rattus norvegicus [18] = assay: Anorectic effect in DIO-F344/Jcl rat assessed as inhibition of food intake at 10 mg/kg, po administered 2 hrs before onset of dark period for 2 days; format: functional; set-up: scale not given: the % may be the effect or the level left; outline: as §4
[19] = Ratio of drug level in brain to plasma in po dosed DIO-F344/Jcl rat; format: ADME, organism-based; conditions: brain and plasma, read-out: BPR
[20] = target: T1, Melanin-concentrating hormone receptor 1 (Homo sapiens, UniProt Q99705); assay: Antagonist activity at human MCHR1 expressed in CHO cells assessed as change in MCH(4 to 19)-stimulated Ca2+ concentration by Ca2+ mobilization assay; format: functional, cell-based
Outline: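 CHO dhfr− cells stably transfected with human MCHR1 (clone 4), seeded at 20000 cells/well and cultured about 24 h. Loaded with Fluo4 calcium dye for 30 min at 37 °C. Test compound in 10 mM HEPES pH 7.4 buffer with 0.1% BSA added, then MCH(4–19) at 2 nM final. Fluorescence read every 2 s; inhibition rate (%) taken relative to ligand-alone and DMSO-alone wells.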

[21] = Oral bioavailability in Sprague-Dawley rat plasma at 1 mg/kg administered through cassette dosing by LC/MS/MS analysis; format: ADME, organism-based; outline: as §1
Rattus norvegicus [22] = assay: Anorectic effect in DIO-F344/Jcl rat assessed as cumulative food intake at 3 mg/kg, po dosed for 2 weeks and measured every 2 or 3 days relative to vehicle control; format: functional; outline: as §2
CYP3A4 = CYP3A4 (Homo sapiens, UniProt P08684); assay: Time dependent inhibition of CYP3A4 in human liver microsomes assessed as conversion of testosterone to 6beta-hydroxytestosterone by measuring remaining activity at 30 uM by UPLC analysis in presence of NADPH generating system; format: ADME; conditions: read-out: Activity
Outline: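 Single-point assay: test compound at 30 µM preincubated with human liver microsomes at 37 °C in phosphate buffer pH 7.4 with an NADPH-generating system. Residual CYP3A4 activity then measured as testosterone 6β-hydroxylation by UPLC. Percent remaining = activity with preincubation (% of DMSO control) over activity without preincubation; n = 2.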

[23] = target: T1, Melanin-concentrating hormone receptor 1; assay: Displacement of [125I]-MCH(4 to 19) from human MCHR1 expressed in CHO cell membranes after 1 hr by liquid scintillation counting; outline: as §6

T1 sequence (Q99705 whole entry): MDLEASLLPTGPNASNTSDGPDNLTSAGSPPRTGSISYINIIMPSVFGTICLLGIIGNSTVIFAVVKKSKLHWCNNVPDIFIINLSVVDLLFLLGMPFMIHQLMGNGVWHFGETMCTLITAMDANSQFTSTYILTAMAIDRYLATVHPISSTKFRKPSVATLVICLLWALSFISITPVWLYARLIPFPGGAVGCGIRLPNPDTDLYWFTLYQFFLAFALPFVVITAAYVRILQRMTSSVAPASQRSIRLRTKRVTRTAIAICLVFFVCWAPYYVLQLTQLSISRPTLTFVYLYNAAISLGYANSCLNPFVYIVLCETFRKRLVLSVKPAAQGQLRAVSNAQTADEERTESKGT
Chain of Melanin-concentrating hormone receptor 1 (Rattus norvegicus, UniProt P97639) (P97639 whole entry): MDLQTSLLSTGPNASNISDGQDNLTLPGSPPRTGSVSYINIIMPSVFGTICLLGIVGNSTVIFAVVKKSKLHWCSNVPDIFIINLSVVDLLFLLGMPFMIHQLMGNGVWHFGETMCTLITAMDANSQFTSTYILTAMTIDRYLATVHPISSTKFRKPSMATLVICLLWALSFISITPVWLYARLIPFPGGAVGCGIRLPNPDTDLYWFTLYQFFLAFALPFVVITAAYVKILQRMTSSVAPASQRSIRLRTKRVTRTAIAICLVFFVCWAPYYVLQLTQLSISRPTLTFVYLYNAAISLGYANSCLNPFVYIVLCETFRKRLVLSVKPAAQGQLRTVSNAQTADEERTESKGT
Chain of CYP3A4 (P08684 whole entry): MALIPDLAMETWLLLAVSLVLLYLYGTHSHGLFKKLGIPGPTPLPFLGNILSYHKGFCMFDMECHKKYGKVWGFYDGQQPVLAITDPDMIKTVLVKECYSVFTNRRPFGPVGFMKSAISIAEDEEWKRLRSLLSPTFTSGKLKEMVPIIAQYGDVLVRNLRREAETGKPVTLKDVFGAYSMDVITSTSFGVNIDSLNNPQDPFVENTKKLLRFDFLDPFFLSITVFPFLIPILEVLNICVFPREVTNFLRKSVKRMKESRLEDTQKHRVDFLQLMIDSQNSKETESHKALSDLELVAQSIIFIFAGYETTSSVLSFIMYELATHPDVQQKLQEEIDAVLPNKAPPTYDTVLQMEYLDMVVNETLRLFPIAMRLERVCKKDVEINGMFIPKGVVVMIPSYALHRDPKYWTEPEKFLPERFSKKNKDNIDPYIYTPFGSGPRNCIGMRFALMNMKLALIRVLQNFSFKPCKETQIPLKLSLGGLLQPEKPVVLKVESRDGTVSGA

Cn1c(C2CC2)nc2ccc(-n3ccc(OCc4ccc(Cl)s4)cc3=O)cc21
Tmax [1]: 1 h
fraction unbound [2]: 0.02
Activity (Rattus norvegicus [3]): 4.1%
solubility [4]: 2.3 µg/mL (≈ 5.58 µM)
Activity (Mus musculus [5]): inactive
Activity (Rattus norvegicus [6]): 11.6%
concentration (Rattus norvegicus [7]): 790 nM
clearance [8]: 7.5 mL/min/kg
IC50 [9]: 11 nM
Vd [10]: 0.92 L/kg
Drug uptake (Brain): Active
Cp(f) (Plasma): 15.8 nM
Activity (Mus musculus [11]): Dose-dependent effect
Activity (Rattus norvegicus [12]): Dose-dependent effect
AUC(0-t) at 8 h [13]: 515 ng·h/mL
Cmax [14]: 165 ng/mL
Activity (Mus musculus [15]): Dose-dependent effect
Activity (Rattus norvegicus [16]): 20.9%
Activity (Rattus norvegicus [17]): 2.2%
Activity (Rattus norvegicus [18]): 36.5%
Kp [19]: 0.5
IC50 [20]: 24 nM
bioavailability [21]: 23%
Activity (Rattus norvegicus [22]): 11.6%
activity at 30 µM (CYP3A4): 83%
IC50 [23]: 19 nM
